Only some compounds are listed: those with a hit (about 2.2% of all), similar ones and a draw of the others.
FN deposition inh: fibronectin deposition inhibition; AH1F fibroblasts, Alexa488-fibronectin deposition fluorescence, overnight; inhibition, % at 12.6 µM; 0.086% of 350,000 active; AID 743247;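 active = mean inhibition across replicates of 30% or more, regardless of how many single replicates reach that level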;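 note: positive control wells lacked labelled fibronectin entirely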
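Assay system: AH1F fibroblasts assembling fluorescent fibronectin matrix; Amount: 10000 AH1F cells per well; Buffer or medium: DMEM, 2% serum; Probe or stimulus: Alexa488-fibronectin, 24 nM final in well; Doses: single compound dose, delivered by pin transfer; Incubation: 1 h adhesion, overnight exposure; Measured by: fluorescence 485/525 nm; Read-out: fibronectin deposition inhibition.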
FGF22 binding: binders of recombinant human FGF22 by thermal shift; Q9HCT0; SYPRO orange fluorescence; percent of sucrose octasulfate shift, DMSO zero; activity (Tm shift, normalised), % at 9.99 µM; 1.5% of 340,000 active;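 active = mean Tm shift, scaled 0 neutral to 100 positive control, at about 1.3% or above, every replicate too, limit read from the data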
Target sequence (Q9HCT0 whole entry, looked up): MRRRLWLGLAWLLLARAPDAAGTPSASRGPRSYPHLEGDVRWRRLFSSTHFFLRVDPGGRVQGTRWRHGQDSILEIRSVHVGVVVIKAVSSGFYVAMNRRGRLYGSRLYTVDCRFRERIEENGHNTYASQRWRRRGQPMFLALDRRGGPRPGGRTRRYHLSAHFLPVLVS
ERAP1 inh: blocks human ERAP1 aminopeptidase activity; recombinant ERAP1, Leu-AMC fluorescence, 60 min; inhibition, % at 10.7 µM; 0.15% of 340,000 active; Q9NZ08;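 active = mean replicate inhibition of at least 30%, or all replicates individually reaching that 30% level; inactive = mean below 30% and not every replicate reaching it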;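 note: 0% = neutral control wells and 100% = L-leucinethiol positive control wells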
SIRT5 block: sirtuin-5 (human) deacylase inhibition | AID 652115 | 1.1% of 330,000 active | inhibition, % at 15 µM | Purified SirT5, succinyl-peptide AMC, trypsin-coupled fluorescence; in the data active = inhibition above about 15%
Target sequence (Q9NXA8 whole entry, looked up): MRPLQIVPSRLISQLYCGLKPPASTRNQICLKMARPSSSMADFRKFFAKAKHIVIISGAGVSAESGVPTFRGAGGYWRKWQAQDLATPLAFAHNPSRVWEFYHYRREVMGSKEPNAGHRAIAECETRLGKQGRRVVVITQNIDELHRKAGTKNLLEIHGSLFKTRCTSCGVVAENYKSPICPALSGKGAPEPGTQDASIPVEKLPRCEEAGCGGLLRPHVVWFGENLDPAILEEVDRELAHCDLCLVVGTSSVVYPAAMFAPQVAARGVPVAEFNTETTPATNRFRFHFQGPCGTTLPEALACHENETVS
PGC1a acetyl inh: modulators of PGC1a acetylation; AID 651687; 0.17% of 350,000 active; U2OS PGC1a acetylation, AlphaScreen anti-acetyl-lysine; with virally co-expressed GCN5 acetyltransferase; inhibition, % at 15.6 µM;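 active = every replicate shows inhibition of at least 40%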;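 note: 0% = neutral control wells and 100% = positive control wells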
* marks the source's active call; other numbers are inactive results; · = no result given.

SMILES | FN deposition inh | FGF22 binding | ERAP1 inh | SIRT5 block | PGC1a acetyl inh
C=CCC[C@@H](CCCCC)OC(=O)/C=C/[C@H](O)[C@@H](O)C[C@H](O)CC=C | -0.2 | -0.2 | · | 16.2* | ·
Cc1nnsc1SCCNC(=O)Nc1ccc(Cl)cc1 | 8.6 | 43.6* | -2.0 | -5.8 | -6.3
COc1ccc(Oc2nc(-c3ccccc3)ncc2C(=O)O)cc1 | -2.8 | 43.0* | -1.8 | -1.6 | 11.3
COc1ccc(S(=O)(=O)Nc2ccc3c(c2)C(=O)N([C@H](C)CO)C[C@@H](C)[C@H](CN(C)C)OCCCC[C@H](C)O3)cc1 | 6.3 | 0.0 | -1.7 | -2.4 | 0.0
O=C1N/C(=N/O)S/C1=C/c1cccc([N+](=O)[O-])c1 | 9.7 | 44.5* | -0.7 | -0.6 | -0.1
OC[C@@H]1[C@@H](c2ccc(-c3ccccc3)cc2)[C@@H]2CN(Cc3ccccn3)CCCCN12 | · | 0.1 | 0.2 | -3.1 | -4.0
COc1cccc(CN2[C@@H](CO)[C@@H]3c4ccccc4N(C(=O)CC(F)(F)F)C[C@@H]32)c1 | · | -0.5 | -1.0 | 4.2 | -7.6
CN1CCOc2cc(S(=O)(=O)Nc3ccc(F)cc3)ccc21 | · | · | · | · | 6.6
Cn1c(=O)c2c(-c3ccccc3)n(-c3cccc(O)c3)cc2n(C)c1=O | -6.5 | 40.7 | 0.8 | 38.7* | -2.6
O=C(C[C@H]1CC[C@@H]2[C@H](COC[C@@H](O)CN2Cc2nccs2)O1)NCc1ccccc1 | -8.9 | · | -2.4 | -1.8 | 1.1
COc1cc(/C=N/n2nnnc2N)ccc1OCc1c(C)no[n+]1[O-] | -6.6 | · | · | · | ·
Cc1cc(C)n(C(=O)CNC(=O)c2cccs2)n1 | 4.4 | · | 1.5 | 23.3* | 5.3
C/C=C/c1ccc2c(c1)O[C@@H](CN(C)C(=O)NC1CCCC1)[C@H](C)CN([C@@H](C)CO)S2(=O)=O | -0.5 | -0.1 | -0.1 | -2.9 | -3.6
Cc1ccc(CN2CCN(Cc3cnn(-c4ccc(Cl)cc4)c3)CC2CCO)o1 (stereo not given) | 1.2 | 42.8 | 1.9 | 25.6* | ·
C/C=C/c1cnc2c(c1)C(=O)N([C@@H](C)CO)C[C@@H](C)[C@@H](CN(C)C(=O)NC1CCCCC1)O2 | -11.8 | 0.0 | -1.0 | 28.1* | 1.6
COc1cccc(C2=NOC(C(=O)Nc3cccnc3Cl)C2)c1 (stereo not given) | 3.9 | 44.1* | -3.1 | -1.2 | 1.7
O=C(O)c1c(-c2ccc(Cl)cc2)cn2ccccc12 | 15.2 | 43.0* | -2.3 | -0.8 | 4.7
C[C@H]1CN([C@@H](C)CO)C(=O)c2cccc(NC(=O)c3ccncc3)c2O[C@H]1CN(C)C(=O)NC1CCCCC1 | · | -0.5 | 3.5 | -0.8 | -3.8
Cc1nn(-c2ccc3ccccc3c2)c(=O)c2ccccc12 | -7.2 | 43.9* | 0.6 | 1.5 | 2.2
CC1CC(C)CN(C(=O)COC(=O)C2CCN(S(=O)(=O)c3c(Cl)cccc3Cl)CC2)C1 (stereo not given) | -2.7 | -0.1 | -3.3 | 11.3 | ·
COc1cccc(NC(=O)Nc2ccc3c(c2)C(=O)N(C)C[C@@H](OC)[C@@H](C)CN(C)[C@H](C)CO3)c1 | 7.7 | 0.3 | 0.5 | -3.2 | 2.5
COc1cc(F)ccc1-c1cc(C(=O)NCc2cccs2)[nH]n1 | -9.5 | -0.2 | 7.0 | 1.1 | -19.9
COC(=O)C[C@H]1C[C@H]2c3cc(NS(=O)(=O)c4cccc(OC)c4)ccc3O[C@H]2[C@H](CO)O1 | · | 0.0 | 1.4 | -7.3 | -1.0
Cc1ccc(C)c(S(=O)(=O)N(C(=O)c2ccncc2)c2ccc(OC(=O)c3ccncc3)cc2)c1 | 12.5 | 0.7 | 4.8 | -0.8 | 44.1*
C[C@@H]1CN([C@H](C)CO)C(=O)c2cccc(NS(=O)(=O)c3ccc(F)cc3)c2O[C@@H]1CN(C)C(=O)Nc1ccccc1 | · | 0.0 | 1.2 | 4.6 | 6.1
SMILES | FN deposition inh | FGF22 binding | ERAP1 inh | SIRT5 block | PGC1a acetyl inh
CO[C@@H](CN(C)Cc1ccc2c(c1)OCO2)[C@@H](C)CN(C(=O)Nc1ccc(F)cc1)[C@H](C)CO | 0.0 | -0.1 | -0.4 | 20.9* | -0.6
COc1cccc(Cn2c(NCc3cccnc3)nc3c2c(=O)n(C)c(=O)n3C)c1 | · | · | · | · | 71.3*
CO[C@H]1CN(C)C(=O)c2ccc(NS(C)(=O)=O)cc2OC[C@@H](C)NC[C@@H]1C | -33.3 | -0.1 | -0.5 | -1.5 | -13.0
C#Cc1ccc([C@H]2C=C(C(=O)NCc3nc4ccccc4[nH]3)O[C@@H](OCCCCO)C2)cc1 | · | -0.1 | 2.0 | 2.8 | ·
Cc1ccc(C)c(NC(=O)CCC(=O)N/N=C/c2ccc3c(c2)OCO3)c1 | · | 43.4* | 10.3 | 1.4 | -10.5
COc1ccc(CC(=O)NC(C)c2nnc(SCCOc3ccc(OC)cc3)n2C)cc1 (stereo not given) | -4.5 | · | -3.7 | 29.3* | -6.2
COc1cc(C(=O)N=c2sccn2C)c([N+](=O)[O-])cc1OC | 6.1 | 0.4 | 45.0* | -5.7 | 0.0
CCc1nnc(NS(=O)(=O)c2ccc(NC(=O)OC)cc2)s1 | · | · | · | · | 12.3

Assay outcomes from PubChem.
